Experimental data published in ChEMBL document CHEMBL4038313, “Expanding the Antiviral Spectrum of 3-Fluoro-2-(phosphonomethoxy)propyl Acyclic Nucleoside Phosphonates: Diamyl Aspartate Amidate Prodrugs” (J Med Chem, 2017).

How the values were obtained:
[1] = test system: Human immunodeficiency virus 1; test: Antiviral activity against HIV-1 infected in human MT4 cells measured on day 5 post-infection by trypan blue dye staining-based method; format: functional, cell-based; conditions: Human immunodeficiency virus 1, MT4, 120 h
[2] = test system: Human immunodeficiency virus 2; test: Antiviral activity against HIV-2 infected in human MT4 cells measured on day 5 post-infection by trypan blue dye staining-based method; format: functional, cell-based; conditions: Human immunodeficiency virus 2, MT4, 120 h
[3] = test system: Human immunodeficiency virus 1; test: Antiviral activity against CXCR4-tropic HIV-1 NL4-3 infected in human TZM-bl cells assessed as inhibition of virus-induced cytopathic effect preincubated with cells for 30 mins followed by viral infection measured after 48 hrs in presence of p-24 HIV-1 Ag by luciferase reporter gene assay; format: functional, cell-based; conditions: Human immunodeficiency virus 1, NL4-3, TZM-bl
Summary of the method: (§1)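 TZM-bl cells, 1 × 10^4 per well in DMEM with 10% FBS and 10 mM […], incubated 30 min at 37 °C with compound. Then HIV-1 NL4.3 (X4) or BaL (R5) added at 100 pg p24 Ag per well. After 48 h, cells lysed with luciferase substrate. Tat-induced luminescence read after 10 min dark incubation as a measure of replication.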

[4] = test system: Human immunodeficiency virus 1; test: Antiviral activity against CCR5 tropic HIV1 BaL infected in human TZM-bl cells assessed as inhibition of virus-induced cytopathic effect preincubated with cells for 30 mins followed by viral infection measured after 48 hrs in presence of p-24 HIV-1 Ag by luciferase reporter gene assay; format: functional, cell-based; conditions: Human immunodeficiency virus 1, BaL; summary of the method: as §1
[5] = Cytotoxicity against human TZM-bl cells assessed as cell viability by tetrazolium dye assay; format: cell-based
[6] = test system: Human immunodeficiency virus 1; test: (§2) Antiviral activity against CXCR4-tropic HIV-1 NL4-3 infected in human PHA-stimulated PBMC assessed as inhibition of viral replication by measuring reduction in p24 antigen production preincubated with cells for 30 mins followed by viral infection measured on day 10 post infection in presence of IL-2 by ELISA; format: functional; conditions: Human immunodeficiency virus 1, NL4-3
Summary of the method: (§3)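 PBMCs stimulated with 2 μg/mL PHA for 3 days at 37 °C, then 5 × 10^5 cells/ml preincubated 30 min at 37 °C with serial compound dilutions plus 2 ng/mL IL-2. Infected with 1500 pg/well HIV-1 BaL or 500 pg/well other isolates. IL-2 re-added on days 3 and 6. Supernatant p24 Ag measured by ELISA at day 10. EC50 is 50% inhibition of replication.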

[7] = test system: Human immunodeficiency virus 1; test: as §2, with “CCR5 tropic HIV1 BaL” for “CXCR4-tropic HIV-1 NL4-3”; format: functional; conditions: Human immunodeficiency virus 1, BaL; summary of the method: as §3
[8] = Cytotoxicity against human PHA-stimulated PBMC assessed as cell viability by tetrazolium dye assay; format: cell-based
[9] = Selectivity index, ratio of CC50 for human TZM-bl cells to EC50 for CXCR4-tropic HIV-1 NL4-3 infected in human TZM-bl cells; format: toxicity, cell-based; conditions: read-out: Ratio CC50/EC50
[10] = Selectivity index, ratio of CC50 for human TZM-bl cells to EC50 for CCR5 tropic HIV1 BaL infected in human TZM-bl cells; format: toxicity, cell-based; conditions: read-out: Ratio CC50/EC50
[11] = Selectivity index, ratio of CC50 for human PHA-stimulated PBMC to IC50 for CXCR4-tropic HIV-1 NL4-3 infected in human PHA-stimulated PBMC
[12] = Selectivity index, ratio of CC50 for human PHA-stimulated PBMCs to IC50 for CCR5 tropic HIV1 BaL infected in human PHA-stimulated PBMC
[13] = test system: Human immunodeficiency virus 1; test: Antiviral activity against tenofovir-resistant CXCR4-tropic HIV-1 NL4-3 harboring reverse transcriptase K65R mutant infected in human MT4 cells assessed as inhibition of viral replication inhibition of virus-induced cytopathic effect after 6 days by XTT dye based assay; format: functional, cell-based; conditions: Human immunodeficiency virus 1, NL4-3, MT4, 144 h
Summary of the method: (§4)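 MT-4 cells, 1 × 10^4 per well, given compound dilutions and wild-type NL4-3 or K65R NL4-3. Virus titred to give 85–95% cell killing at day 6. Incubated 6 days at 37 °C, 5% CO2. Viability read by XTT at 450/650 nm. EC50 from CPE reduction and toxicity from uninfected drug wells, by four-parameter fit. Fold change is K65R EC50 over wild-type EC50.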

[14] = test system: Human immunodeficiency virus 1; test: Selectivity ratio of EC50 for tenofovir-resistant CXCR4-tropic HIV-1 NL4-3 harboring reverse transcriptase K65R mutant infected in human MT4 cells to EC50 for CXCR4-tropic HIV-1 NL4-3 infected in human MT4 cells; format: functional; summary of the method: as §4
[15] = Cytotoxicity against human MT4 cells assessed as reduction in cell viability after 6 days by XTT tetrazolium dye-based assay; summary of the method: as §4
Hepatitis B virus [16] = test: Antiviral activity against HBV ayw1 infected in human HepG2(2.2.15) cells assessed as reduction in viral replication by measuring extracellular viral DNA copy number after 6 days by real-time qPCR method; format: functional, cell-based; conditions: ayw1, HepG2 2.2.15, 144 h
Summary of the method: (§5)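 HepG2.2.15 cells (two copies of HBV ayw1 genome), 1.5 × 10^4/well in DMEM with 2% FBS and 380 μg/mL G418. After 16–24 h, compound added in triplicate, medium with compound renewed at day 3. Supernatant collected at day 6, Pronase-treated, and extracellular HBV DNA measured by TaqMan qPCR (precore/core) against an HBV DNA standard curve. EC50/EC90 derived; CC50 by MTS uptake.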

[17] = Cytotoxicity against human HepG2.2.15 cells assessed as cell viability by tetrazolium dye uptake assay; format: cell-based, HepG2 2.2.15
Summary of the method: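 HepG2.2.15 cells (two integrated copies of HBV ayw1 genome) were seeded at 1.5 × 10^4 cells/well in DMEM with 2% FBS, 380 μg/mL G418, glutamine, antibiotics and nonessential amino acids. After 16−24 h, medium with various compound concentrations was added in triplicate and renewed on day 3. After 6 days of treatment, viability was read by MTS uptake and CC50 was calculated.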

[18] = Selectivity index, ratio of CC50 for HepG2.2.15 cells to EC50 for HBV ayw1 infected in human HepG2(2.2.15) cells assessed as reduction in viral replication by measuring extracellular viral DNA copy; summary of the method: as §5
Human betaherpesvirus 5 [19] = test: Antiviral activity against Human cytomegalovirus AD169 infected in HEL cells assessed as inhibition of virus-induced cytopathic effect; format: functional, cell-based; conditions: Human betaherpesvirus 5, AD169, HEL
Summary of the method: (§6)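 HEL fibroblast monolayers inoculated with 100 CCID50 HCMV (AD-169, Davis) or 20 PFU VZV (TK+ Oka, TK− 07-1). Adsorbed 1–2 h, inoculum removed, then incubated with compound dilutions. HCMV cytopathicity or VZV plaques scored once untreated infected controls reached completion. EC50 is 50% reduction. SI is CC50/EC50, and the potency ratio is the ratio of EC50s.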

Human betaherpesvirus 5 [20] = test: Antiviral activity against HCMV Davis strain infected in HEL cells assessed as inhibition of virus-induced cytopathic effect; format: functional, cell-based; conditions: Human betaherpesvirus 5, Davis; summary of the method: as §6
Human alphaherpesvirus 3 [21] = test: Antiviral activity against thymidine kinase expressing Varicella-Zoster virus Oka strain assessed as inhibition of plaque formation; format: functional; conditions: Human alphaherpesvirus 3, strain Oka vaccine; summary of the method: as §6
Human alphaherpesvirus 3 [22] = test: Antiviral activity against thymidine kinase deficient Varicella-Zoster virus 07-1 infected in HEL cells assessed as inhibition of plaque formation; format: functional, cell-based; conditions: Human alphaherpesvirus 3, 07-1, HEL; summary of the method: as §6
[23] = Cytotoxic activity against HEL cells assessed as alteration of cell morphology after 3 days by microscopic method; format: cell-based; conditions: human
Summary of the method: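 HEL cells with compound; MCC is the lowest concentration giving microscopically detectable alteration of cell morphology.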

[24] = Cytotoxic activity against HEL cells assessed as reduction in cell proliferation after 3 days by coulter counting method; format: cell-based; conditions: human
Summary of the method: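 HEL cells seeded at 5 × 10^3/well, grown 24 h, then given compound for 3 days at 37 °C. Cell number counted by Coulter counter. CC50 is 50% reduction of proliferation relative to untreated controls, read from graphic plots.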

[25] = Half life in human plasma at 1 uM by HPLC-MS/MS method; format: ADME, cell-free
Summary of the method: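 Human plasma preincubated 10 min with pH 7.4 phosphate buffer at 37 °C. Compound added at final 1 μM and sampled at 0, 0.5, 1, 1.5 and 2 h into acetonitrile. Centrifuged and analysed by HPLC-MS/MS. t1/2 is the mean of two experiments.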

[26] = Half life in human liver microsomes at 0.1 uM in presence of NADPH by HPLC-MS/MS method; format: ADME, microsome
Summary of the method: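 Pooled human liver microsomes preincubated 10 min at 37 °C with an NADPH-regenerating system (1 mM NADP, 5 mM G6P, G6PDH) in pH 7.4 phosphate with 3 mM MgCl2 and 1 mM EDTA. Compound added at final 0.1 μM and sampled at 0–60 min into acetonitrile/methanol. Analysed by HPLC-MS/MS, mean of two experiments.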

[27] = Selectivity index, ratio of CC50 for human HEL cells to EC50 for HCMV AD-169 strain; summary of the method: as §6
[28] = Selectivity index, ratio of CC50 for human HEL cells to EC50 for HCMV Davis strain; summary of the method: as §6
[29] = test system: Human immunodeficiency virus 1; test: Antiviral activity against CXCR4-tropic HIV-1 NL4-3 infected in human MT4 cells assessed as inhibition of virus-induced cytopathic effect after 6 days by XTT dye based assay; format: functional, cell-based; conditions: Human immunodeficiency virus 1, NL4-3, MT4, 144 h; summary of the method: as §4
Hepatitis B virus [30] = test: Antiviral activity against HBV infected in human HepG2(2.2.15) cells assessed as decrease in extracellular HBV DNA levels after 12 days by dot blot analysis; format: functional, cell-based; conditions: HepG2 2.2.15, 288 h

Row | Structure (SMILES) | EC50 [1] | EC50 [2] | EC50 [3] | EC50 [4] | CC50 [5] | IC50 [6] | IC50 [7] | CC50 [8] | selectivity ratio [9] | selectivity ratio [10] | Ratio CC50/IC50 [11] | Ratio CC50/IC50 [12] | EC50 (Hepatitis B virus [16]) | EC90 (Hepatitis B virus [16]) | CC50 [17] | Ratio CC50/EC50 [18] | EC50 (Human betaherpesvirus 5 [19]) | EC50 (Human betaherpesvirus 5 [20]) | EC50 (Human alphaherpesvirus 3 [21]) | EC50 (Human alphaherpesvirus 3 [22]) | also measured
1 | Nc1nc(N)c2ncn(C[C@H](CF)OCP(=O)(O)O)c2n1 | 4.3 µM | 4.6 µM |  |  |  |  |  |  |  |  |  |  |  |  |  |  |  |  |  |  | 
2 | Nc1nc2c(ncn2CC(CF)OCP(=O)(O)O)c(=O)[nH]1 (stereo unspecified) | 5 µM | 5 µM |  |  |  |  |  |  |  |  |  |  |  |  |  |  |  |  |  |  | 
3 | CCCCCOC(=O)C[C@H](NP(=O)(CO[C@@H](CF)Cn1cnc2c(=O)[nH]c(N)nc21)Oc1ccccc1)C(=O)OCCCCC (stereo partly specified) |  |  | 0.073 µM | 0.06 µM | > 100 µM | 0.02 µM | 0.17 µM | 9.31 µM | > 1370 | > 1670 | 466 | 55 | 0.02 µM | 0.62 µM | > 100 µM | >5000 | 4.43 µM | 1.98 µM | 0.89 µM | 0.11 µM | EC50 [13]: 0.08 µM; Ratio EC50 [14]: 8; CC50 at 144 h [15]: > 1 µM; MCC at 72 h [23]: 153 µM; CC50 at 72 h [24]: 10.2 µM; half-life at 1 µM [25]: 73 min; half-life at 0.1 µM [26]: 2 min; Ratio CC50/EC50 [27]: <10; Ratio CC50/EC50 [28]: <10; EC50 [29]: 0.01 µM
4 | CCCCCOC(=O)C[C@H](NP(=O)(CO[C@H](CF)Cn1cnc2c(=O)[nH]c(N)nc21)Oc1ccccc1)C(=O)OCCCCC (stereo partly specified) |  |  | 0.16 µM | 0.22 µM | > 100 µM | 0.03 µM | 0.13 µM | 11.2 µM | > 625 | > 455 | 374 | 86 | 0.13 µM | 2.86 µM | > 100 µM | >769 | 5.94 µM | 3.05 µM | 0.59 µM | 0.079 µM | MCC at 72 h [23]: 153 µM; CC50 at 72 h [24]: 27.8 µM; Ratio CC50/EC50 [27]: <10; Ratio CC50/EC50 [28]: <10
5 | Nc1ncnc2c1ncn2C[C@@H](CF)OCP(=O)(O)O | 8 µM | 8 µM | 5.95 µM | 6.47 µM | > 100 µM | 1.19 µM | 3.73 µM | > 100 µM | > 17 | > 15 | 84 | 27 | > 1.65 µM | > 100 µM | > 100 µM | >61 | > 328 µM | > 328 µM | 98 µM | 131 µM | MCC at 72 h [23]: > 328 µM; EC50 (Hepatitis B virus [30]): 1.2 µM
